Assay outcomes: PubChem, Broad Institute
MITF act – MITF TRPM1 promoter activation in melanoma cells; SK-MEL-5 TRPM1-promoter luciferase, 24 h; % of positive control, neutral wells = 0; activation, % at 12.5 µM; 300,000 compounds, 0.75% hits; AID 588334;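 active = mean activation of at least 80% with every replicate also reaching 80%; inconclusive = mean reaches 80% but some replicate falls short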;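 also: 0% = neutral control wells and 100% = parthenolide positive control wells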
Cneo AK release – causes C. neoformans cell lysis | adenylate kinase release luminescence, 4 h; normalised: neutral wells 0, clomiphene wells 100 | lysis activity, % at 15 µM | 360,000 compounds, 0.2% hits | AID 651654;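 active = mean lysis activity across replicates of at least 80%, whatever share of replicates individually reach that level; inactive = mean lysis activity below 80%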
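Test system: log-phase Cryptococcus neoformans yeast cells. Input: 5 × 10^6 yeast cells/mL. Medium: fresh YPD growth medium. Doses: single dose. Incubation: static 4 h at 37 °C with compound, 1 h detection. Measured by: luminescent adenylate kinase detection reagent. Read-out: signal increase indicating cell lysis. Benchmarks: Clomiphene.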
esBAF inh – SWI/SNF esBAF complex inhibition | reporter increase, % at 12.5 µM | 350,000 compounds, 2% hits | mouse ES cells, Bmi1-luciferase knock-in reporter, 24 h; 100% = twice the neutral-well signal; in the data active = activation above about 40%; inconclusive = no clear call, values can overlap the other calls;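 also: 0% = median of the plate's neutral control wells and 100% = double that signal; a rise in the Bmi1 reporter signal indicates esBAF inhibition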
Wnt act – activates Wnt/beta-catenin signaling in a reporter cell assay; activator, plate reader; activation, % at 9.35 µM; 300,000 compounds, 1.2% hits; AID 743398; in the data active = activation above about 30%, passing the limit was not always enough; inconclusive = no clear call, values can overlap the other calls;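 also: 0% = neutral control wells and 100% = positive control wells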
ERAP1 HTS inh – blocks human ERAP1 aminopeptidase activity; Q9NZ08; recombinant ERAP1, Leu-AMC fluorescence, 60 min; inhibition, % at 10.7 µM; 340,000 compounds, 0.15% hits; AID 652197;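 active = mean replicate inhibition of at least 30%, or all replicates individually reaching that 30% level; inactive = mean below 30% and not every replicate reaching it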;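 also: 0% = neutral control wells and 100% = L-leucinethiol positive control wells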
Target sequence (Q9NZ08 whole entry, looked up): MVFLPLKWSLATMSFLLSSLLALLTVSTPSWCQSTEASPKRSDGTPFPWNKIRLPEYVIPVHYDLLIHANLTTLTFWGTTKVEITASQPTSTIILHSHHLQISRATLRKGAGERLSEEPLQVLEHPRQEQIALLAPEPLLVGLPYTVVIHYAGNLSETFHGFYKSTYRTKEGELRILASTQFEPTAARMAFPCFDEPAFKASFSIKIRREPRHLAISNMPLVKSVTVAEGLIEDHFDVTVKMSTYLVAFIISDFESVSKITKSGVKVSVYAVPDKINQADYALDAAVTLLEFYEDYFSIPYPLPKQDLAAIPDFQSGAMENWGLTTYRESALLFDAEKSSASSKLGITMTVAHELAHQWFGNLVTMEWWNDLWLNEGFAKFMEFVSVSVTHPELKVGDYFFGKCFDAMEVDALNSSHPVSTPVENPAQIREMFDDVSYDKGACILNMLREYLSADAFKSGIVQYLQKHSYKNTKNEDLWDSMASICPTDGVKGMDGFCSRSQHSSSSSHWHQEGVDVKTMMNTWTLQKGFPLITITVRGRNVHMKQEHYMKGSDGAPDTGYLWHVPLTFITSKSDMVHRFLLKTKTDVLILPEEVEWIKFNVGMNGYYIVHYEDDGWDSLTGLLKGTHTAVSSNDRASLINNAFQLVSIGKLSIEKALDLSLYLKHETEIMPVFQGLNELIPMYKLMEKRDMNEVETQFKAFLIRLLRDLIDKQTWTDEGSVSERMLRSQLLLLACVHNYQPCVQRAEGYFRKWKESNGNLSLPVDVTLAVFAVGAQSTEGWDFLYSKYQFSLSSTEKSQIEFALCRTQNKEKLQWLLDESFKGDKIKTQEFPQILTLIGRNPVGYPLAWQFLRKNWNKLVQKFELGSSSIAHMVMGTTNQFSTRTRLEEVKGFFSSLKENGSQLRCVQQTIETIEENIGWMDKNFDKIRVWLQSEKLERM
Env fusion inh – HIV envelope-mediated fusion inhibition; HeLa-JRFL Env/CEM21 cell fusion, luciferase; inhibition, % at 12.3 µM; 360,000 compounds, 1.1% hits;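 active = mean replicate inhibition score of at least 50 and every replicate individually at or above 50; inconclusive = only one of the two criteria met; inactive = mean below 50 and not all replicates reaching 50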;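 also: 0% = plate neutral controls and 100% = maraviroc near 300 nM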
* marks the source's active call; other numbers are inactive results; ? = inconclusive; / = no result shown; [ ] = another dose, or the depositor's remark. This is a sample that favours compounds with a hit; in the whole collection about 3.5% have one here.

SMILES	MITF act	Cneo AK release	esBAF inh	Wnt act	ERAP1 HTS inh	Env fusion inh
CC(C)(C)n1ncc2c(=O)n(CC(=O)OCc3ccccc3)cnc21	-11	-11	9	/	/	/
CSc1ccccc1NC(=O)CN1CCN(c2ccccn2)CC1	-5	1	-7	-1	0	9
COCC(=O)Nc1ccc2c(c1)C(=O)N(C)[C@@H]1CC[C@@H](CC(=O)N3CCc4ccccc4C3)O[C@H]1CO2	/	-1	-1	/	-2	-6[16.7 µM]
CSCCC(c1nc2ccccc2[nH]1)n1c(-c2ccc(C)cc2)nc2ccccc21 (centres undefined)	/	/	/	18	1	-12
Nc1nc(-c2nc3ccccc3[nH]2)cs1	/	1	32	56*	/	-76
COCCN(C(=O)CSc1ncn[nH]1)c1c(N)n(Cc2ccccc2)c(=O)[nH]c1=O	7	-2	-10	-3	57*	2
O=C(c1cc(COc2ccc(F)cc2F)on1)N1CC2C[C@@H]3CC1C[C@H](C2)C3	?	0	55*	22	-1	-34
FC(F)(F)c1nnc2c(Sc3ccccn3)nc3ccccc3n12	-44	0	63*	28	/	-16
COc1ccc(S(=O)(=O)N[C@@H]2CC[C@@H](CC(=O)NCCc3ccncc3)O[C@@H]2CO)cc1	/	-3	3	/	1	58*[16.7 µM]
COc1ccc(S(=O)(=O)Nc2ccc3c(c2)[C@@H]2C[C@@H](CC(=O)O)O[C@H](CO)[C@@H]2O3)cc1	/	-7	5	/	0	/
Cc1cccn2c(=O)c3cc(C(=O)NCCN4CCOCC4)c(=N)n(CCCN4CCOCC4)c3nc12	8	4	-4	2	35*	-15
COc1ccc2c3c(n(C)c2c1)[C@@H](CO)N(C(=O)c1cccc(F)c1)CC31CCN(C(=O)c2cccc(F)c2)CC1	/	/	/	/	-3	/
Cc1cc(C)cc(NC(=O)CSc2nccn2Cc2ccco2)c1	12	2	19	-1	1	32
CCCn1cnc2cc(NCc3cccc(OC)c3O)ccc21	47	0	56*	/	/	5
Cc1cc(F)ccc1-c1cc(C(=O)Nc2ccccc2)[nH]n1	/	-5	-60	3	-12	-120
CN(C(=O)CN1CCN(c2cnn(-c3ccccc3)c(=O)c2Cl)CC1)C1CCS(=O)(=O)C1 (centres undefined)	1	0	6	44*	2	/
O=[N+]([O-])c1cccc(COc2cccc(CN3CCCCC3)c2)c1	1	8	-10	-2	1	21
C[C@@H]1CN([C@H](C)CO)C(=O)Cc2cc(NC(=O)Nc3cccc4ccccc34)ccc2O[C@@H]1CN(C)S(=O)(=O)c1cccs1	/	0	-2	/	/	?
N/N=C(/Cc1nc2ccccc2[nH]1)c1ccc([N+](=O)[O-])cc1	25	/	/	38*	4	-28
O=C(N=Nc1c(O)n(Cc2ccccc2)c2ccccc12)c1cc2ccccc2cc1O	89*	3	/	-1	-1	-13
C[C@@H]1CN([C@@H](C)CO)C(=O)c2cc(NC(=O)Cn3cnnn3)ccc2O[C@H]1CN(C)C(=O)Nc1ccc2c(c1)OCO2	/	1	5	/	-1	/
CN(C(=O)c1cccc(NC(=O)Cc2cccc(NC(=O)C3CCCN(C(=O)C4CCC4)C3)c2)c1)C1CCC1 (centres undefined)	4	3	0	1	2	85*
CC(Cc1cnccn1)NC(=O)c1cc(COc2ccc(F)cc2F)on1 (centres undefined)	-3	5	-6	-1	1	0
CC(C)COC(=O)N(C)c1ccc(C(O)(C(F)(F)F)C(F)(F)F)cc1	26	0	45*	0	/	/
Brc1ccc(-c2cnc(-c3cccs3)o2)cc1	/	-1	67*	/	/	-429
CCC(C)(C)c1ccc(Oc2ccc(N)cc2)cc1	-97	1	-82	-15	0	60*
CCOC(=O)c1c(C)c(C(=O)NCCOC)c(C)n1CC	2	0	1	-1	-1	/
